Reference: ChEMBL document CHEMBL3120161, “Antimycobacterial activity of nitrogen heterocycles derivatives: bipyridine derivatives. Part III” (Eur J Med Chem, 2014)
Converted amounts (≈) assume the structure as drawn. The source made the active and inactive calls. The calls are words filed in the database; no cut-off is given here.

Legend:
[1] = system: Mycobacterium tuberculosis; experiment: […] activity against Mycobacterium tuberculosis H37Rv SRI 1345 after 16 to 21 days; format: functional
In short: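 MBC, done after MIC testing in H37Rv SRI 1345: diluted aliquots from wells without macroscopic growth are plated on Middlebrook 7H10 agar and incubated 16–21 days at 37 °C. CFUs are counted. MBC is the lowest concentration giving 99.9% kill; rejection value is ≥40 colonies.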

[2] = Cytotoxicity against mouse J774A1 cells assessed as cell viability at 75 ug/ml after 7 days by MTT assay relative to control; format: cell-based, J774.A1; details: read-out: Activity
In short: (§1)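 Uninfected murine J774 macrophages grown in RPMI 1640 with L-glutamine and FBS at 37 °C, 5% CO2. Cells seeded at 2.0 × 10^5 per well in 10% FBS, then switched to 1% FBS overnight. Run in parallel with the 7-day infection assay. […] Read out by MTT as percent viability.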

[3] = system: Mycobacterium tuberculosis; experiment: Antimycobacterial activity against Mycobacterium tuberculosis H37Rv SRI 1345 infected in mouse J774A1 cells assessed as reduction in bacterial growth at 7.5 ug/ml after 7 days relative to control; format: functional, J774.A1
In short: (§2)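 Murine J774 macrophages in RPMI 1640 with L-glutamine and FBS, seeded at 2.0 × 10^5 per well in 10% FBS, then switched to 1% FBS. Infected 4 h with H37Rv at MOI 5; unphagocytosed bacteria washed off. Compound added at three concentrations (0.75, 7.5, 75 µg/mL) for 7 days. At 0 and 7 days cells lysed with SDS, DNase-treated and plated on 7H10 for CFU; log reduction reported.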

[4] = system: Mycobacterium tuberculosis; experiment: Antimycobacterial activity against Mycobacterium tuberculosis H37Rv ATCC 27294 at 0.79 ug/ml after 7 days by microplate Alamar blue assay relative to control; format: functional; details: H37Rv ATCC 27294, 168 h
In short: (§3)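 Cycle 1 HTS MABA: M. tuberculosis H37Rv ATCC 27294 in 7H12 broth, 384-well, final 1% DMSO. Ten twofold dilutions, typically 100 to 0.195 µg/mL. Amikacin controls at 0.17 and 3.20 µM; the high level serves as background for percent inhibition. 7 days at 37 °C, ~95% humidity. Fluorescence read at 535 nm excitation / 590 nm emission.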

[5] = Cytotoxicity against mouse J774A1 cells assessed as cell viability at 0.75 ug/ml after 7 days by MTT assay relative to control; format: cell-based, J774.A1; details: read-out: Activity; in short: as §1
[6] = system: Mycobacterium tuberculosis; experiment: Antimycobacterial activity against Mycobacterium tuberculosis H37Rv SRI 1345 after 7 days by broth microdilution assay; format: functional; details: H37Rv SRI 1345, 168 h
[7] = system: Mycobacterium tuberculosis; experiment: Antimycobacterial activity against Mycobacterium tuberculosis H37Rv SRI 1345 infected in mouse J774A1 cells assessed as reduction in bacterial growth at 0.75 ug/ml after 7 days relative to control; format: functional, J774.A1; in short: as §2
[8] = system: Mycobacterium tuberculosis; experiment: Antimycobacterial activity against Mycobacterium tuberculosis H37Rv SRI 1345 at MIC after 7 days by broth microdilution assay relative to control; format: functional
[9] = system: Mycobacterium tuberculosis; experiment: Antimycobacterial activity against Mycobacterium tuberculosis H37Rv ATCC 27294 at 0.31 ug/ml after 7 days by microplate Alamar blue assay relative to control; format: functional; details: H37Rv ATCC 27294, 168 h; in short: as §3
[10] = system: Mycobacterium tuberculosis; experiment: Antimycobacterial activity against Mycobacterium tuberculosis H37Rv SRI 1345 infected in mouse J774A1 cells assessed as reduction in bacterial growth at 75 ug/ml after 7 days relative to control; format: functional, J774.A1; in short: as §2
[11] = system: Mycobacterium tuberculosis; experiment: Antimycobacterial activity against Mycobacterium tuberculosis H37Rv ATCC 27294 after 7 days by microplate Alamar blue assay; format: functional, organism-based; details: H37Rv ATCC 27294, 168 h; in short: as §3
[12] = system: Mycobacterium tuberculosis; experiment: Antimycobacterial activity against Mycobacterium tuberculosis H37Rv ATCC 27294 at 12.5 to 100 ug/ml after 7 days by microplate Alamar blue assay relative to control; format: functional; in short: as §3
[13] = system: Mycobacterium tuberculosis; experiment: Antimycobacterial activity against Mycobacterium tuberculosis H37Rv ATCC 27294 at 6.25 ug/ml after 7 days by microplate Alamar blue assay relative to control; format: functional; details: H37Rv ATCC 27294, 168 h; in short: as §3
[14] = system: Mycobacterium tuberculosis; experiment: Antimycobacterial activity against Mycobacterium tuberculosis H37Rv ATCC 27294 after 7 days by broth microdilution assay; format: functional; details: H37Rv ATCC 27294, 168 h; in short: as §3
[15] = Cytotoxicity against mouse J774A1 cells assessed as cell viability at 7.5 ug/ml after 7 days by MTT assay relative to control; format: cell-based, J774.A1; details: read-out: Activity; in short: as §1
[16] = system: Mycobacterium tuberculosis; experiment: Antimycobacterial activity against Mycobacterium tuberculosis H37Rv ATCC 27294 at 3.13 ug/ml after 7 days by microplate Alamar blue assay relative to control; format: functional; details: H37Rv ATCC 27294, 168 h; in short: as §3
[17] = system: Mycobacterium tuberculosis; experiment: Antimycobacterial activity against Mycobacterium tuberculosis H37Rv SRI 1345 incubated for 7 days under anaerobic condition measured after 7 days of recovery under gaseous condition by low oxygen recovery assay; format: functional
[18] = system: Mycobacterium tuberculosis; experiment: Antimycobacterial activity against Mycobacterium tuberculosis H37Rv ATCC 27294 at 12.5 ug/ml after 7 days by microplate Alamar blue assay relative to control; format: functional; details: H37Rv ATCC 27294, 168 h; in short: as §3
[19] = system: Mycobacterium tuberculosis; experiment: Antimycobacterial activity against Mycobacterium tuberculosis H37Rv ATCC 27294 at 50 ug/ml after 7 days by microplate Alamar blue assay relative to control; format: functional; details: H37Rv ATCC 27294, 168 h; in short: as §3
[20] = system: Mycobacterium tuberculosis; experiment: Antimycobacterial activity against Mycobacterium tuberculosis H37Rv ATCC 27294 at 100 ug/ml after 7 days by microplate Alamar blue assay relative to control; format: functional; details: H37Rv ATCC 27294, 168 h; in short: as §3
[21] = system: Mycobacterium tuberculosis; experiment: Antimycobacterial activity against Mycobacterium tuberculosis H37Rv ATCC 27294 at 25 ug/ml after 7 days by microplate Alamar blue assay relative to control; format: functional; details: H37Rv ATCC 27294, 168 h; in short: as §3
[22] = system: Mycobacterium tuberculosis; experiment: Antimycobacterial activity against Mycobacterium tuberculosis H37Rv ATCC 27294 at 6.5 ug/ml after 7 days by microplate Alamar blue assay relative to control; format: functional; details: H37Rv ATCC 27294, 168 h; in short: as §3
[23] = system: Mycobacterium tuberculosis; experiment: Antimycobacterial activity against Mycobacterium tuberculosis H37Rv ATCC 27294 at 1.56 ug/ml after 7 days by microplate Alamar blue assay relative to control; format: functional; details: H37Rv ATCC 27294, 168 h; in short: as §3

Row | SMILES | inhibition at 0.79 µg/mL [4] [%] | IC50 [11] [µg/mL] | IC90 [11] [µg/mL] | MIC90 [14] [µM] | inhibition at 3.13 µg/mL [16] [%] | inhibition at 12.5 µg/mL [18] [%] | inhibition at 50 µg/mL [19] [%] | inhibition at 100 µg/mL [20] [%] | inhibition at 1.56 µg/mL [23] [%] | also measured
1 | CCOC(=O)c1cc(C(=O)c2ccccc2)n2ccc(-c3cc[n+](CC(=O)c4ccc(OC)cc4)cc3)cc12.[Br-] | 9.9 | 3.88 | 13.1 | 12.5 | 38.6 |  |  |  |  | Activity [1]: inactive; viability at 168 h, 75 ug/ml [2]: < 10%; fold change (FC) [3]: 2.65; viability at 168 h, 0.75 ug/ml [5]: 86%; MIC [6]: 2.34 µg/mL; fold change (FC) [7]: 1.19; inhibition (INH) [8]: 51%; MIC90 [9]: 12.5 µM; fold change (FC) [10]: 3.11; inhibition (INH) [12]: 98.5%; inhibition at 6.25 µg/mL [13]: 65.1%; viability at 168 h, 7.5 ug/ml [15]: 71%; INH [17]: 1.17 µg/mL
2 | CCOC(=O)c1cc(C#N)n2ccc(-c3ccncc3)cc12 | 8.6 | 33.4 (≈ 114 µM) | 59.5 (≈ 204 µM) | > 100 |  | 15.3 | 84.9 | 97.2 |  | inhibition at 25 µg/mL [21]: 21.5%
3 | CCOC(=O)c1cc(C(=O)c2ccccc2)n2ccc(-c3ccncc3)cc12 |  | > 100 | > 100 | > 100 | 3.9 |  |  | -8.6 | 3 | inhibition at 6.5 µg/mL [22]: 0.2%
4 | CCOC(=O)c1cc(C(=O)c2ccccc2)n2ccc(-c3ccn4c(C(=O)c5ccc(OC)cc5)cc(C(=O)OC)c4c3)cc12 |  | > 100 | > 100 | > 100 |  | 0.8 | 5.3 | -4.5 | -2 | 
5 | CCOC(=O)c1cc(C(N)=O)n2ccc(-c3ccncc3)cc12 |  | > 100 | > 100 | > 100 |  | 4 | 2 | -17 | 2.8 | 
